For two molecules, Activity and EC50 results are on record in ChEMBL document CHEMBL4715825, “Synthesis and biological evaluations of marine oxohexadecenoic acids: PPARα/γ dual agonism and anti-diabetic target gene effects” (Eur J Med Chem, 2018).

pEC50: −log10 of the molar value. Active and inactive are the calls of the source. The calls are words filed in the database; no cut-off is given here.

Experiment [1] concerns SGBS. Nature of the experiment: Effect on diabetic complication pathway in 8 day differentiated human SGBS cells assessed as downregulation of extracellular matrix-recptor interaction genes at 25 uM incubated for 8 days by Illumina sequencing method. The class given is functional, cell-based. The method in brief:
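SGBS cells were differentiated 4 days in Quickdiff supplemented with compound:BSA or rosiglitazone, then 4 days in 3FC. Total RNA was extracted, and strand-specific TruSeq libraries were sequenced on NextSeq 500 (2×75 bp paired-end). Reads were aligned to hg19 with Tophat/Bowtie and counted as RPKM by Cufflinks. Values are log2 fold over day 0 cells, grouped into KEGG gene sets (n = 2-4).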

Experiment [2] addresses T1, Peroxisome proliferator-activated receptor gamma (Homo sapiens) (UniProt P37231).
T1 sequence (whole entry): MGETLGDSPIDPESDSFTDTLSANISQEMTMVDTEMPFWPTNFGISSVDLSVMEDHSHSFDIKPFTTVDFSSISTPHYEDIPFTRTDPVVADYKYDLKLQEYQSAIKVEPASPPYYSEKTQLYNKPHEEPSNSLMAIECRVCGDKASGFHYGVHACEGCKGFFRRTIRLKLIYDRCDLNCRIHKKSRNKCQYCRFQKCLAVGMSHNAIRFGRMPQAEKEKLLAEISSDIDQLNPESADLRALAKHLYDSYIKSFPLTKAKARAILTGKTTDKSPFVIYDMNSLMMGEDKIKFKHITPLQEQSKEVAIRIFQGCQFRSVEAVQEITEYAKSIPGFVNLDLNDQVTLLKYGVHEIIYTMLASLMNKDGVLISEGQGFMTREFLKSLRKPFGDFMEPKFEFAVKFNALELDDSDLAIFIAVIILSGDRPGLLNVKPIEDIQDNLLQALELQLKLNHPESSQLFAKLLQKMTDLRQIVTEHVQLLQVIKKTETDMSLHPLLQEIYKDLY
Nature of the experiment: Agonist activity at human PPARgamma in 8 day differentiated human SGBS cells assessed as decrease in TNF gene expression at 25 uM incubated for 24 hrs by SYBR-green based qPCR analysis. The note with it: filed as agonist. In kind it is cell-based.

Experiment [3] deals with T2, Peroxisome proliferator-activated receptor alpha (Homo sapiens, UniProt Q07869).
T2 sequence (Q07869 whole entry): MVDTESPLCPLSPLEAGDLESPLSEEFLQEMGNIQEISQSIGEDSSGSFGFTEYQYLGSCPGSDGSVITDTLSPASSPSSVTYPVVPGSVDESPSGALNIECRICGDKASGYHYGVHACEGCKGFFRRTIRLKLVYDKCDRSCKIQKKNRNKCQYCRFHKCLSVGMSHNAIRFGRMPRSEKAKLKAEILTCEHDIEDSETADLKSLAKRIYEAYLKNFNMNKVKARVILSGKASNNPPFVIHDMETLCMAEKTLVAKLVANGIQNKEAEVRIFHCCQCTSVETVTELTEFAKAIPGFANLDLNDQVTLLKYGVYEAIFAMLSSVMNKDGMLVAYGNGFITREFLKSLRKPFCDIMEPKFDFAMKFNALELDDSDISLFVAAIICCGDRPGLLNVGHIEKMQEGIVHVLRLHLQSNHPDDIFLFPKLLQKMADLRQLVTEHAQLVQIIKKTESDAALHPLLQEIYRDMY
In words: Agonist activity at recombinant human PPARalpha LBD (168 to 468 residues) expressed in African green monkey COS-1 cells incubated for 18 hrs by luciferase reporter gene assay. The class given is cell-based. The method in brief:
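Transient Gal4 one-hybrid assay in COS-1 cells (7×10^4 per well), transfected 24 h after seeding. Plasmids were Gal4-DBD fused to the human nuclear receptor LBD, a 5×UAS-SV40 luciferase reporter and pRL-CMV Renilla control. Ligand in DMSO (final 0.1%) was added 5 h post-transfection. Dual-luciferase activity was read after 18 h, expressed as RLU, from three biological replicates in quadruplicate.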

Experiment [4] deals with SGBS. In words: Induction of adipogenesis in 8 day differentiated human SGBS cells assessed as increase in CEBPB mRNA expression at 25 uM measured upto 12 days by qRT-PCR analysis. In kind it is functional, cell-based. The note with it: time day <=12. The method in brief:
(§1)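 SGBS cells were grown to confluence (day 0). Quickdiff medium was supplemented with compound or rosiglitazone for 4 days, followed by 3FC medium. DMSO or DMSO:BSA served as control. RNA was harvested on days 0, 4, 8 and 12, and expression was measured by SYBR-green qPCR. Data are mean ± SEM of at least three biological replicates in duplicate.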

For experiment [5], the system named is SGBS. In words: Induction of adipogenesis in 8 day differentiated human SGBS cells assessed as increase in PLIN1 mRNA expression at 25 uM measured upto 12 days by qRT-PCR analysis. The class given is functional, cell-based. The note with it: time day <=12. Summed up:
as §1
(In general: Real-time PCR tracks product formation cycle by cycle.)

Experiment [6] concerns the target T3, Peroxisome proliferator-activated receptor alpha (Homo sapiens) (UniProt Q07869).
T3 sequence (whole entry): T2 sequence (Q07869 whole entry)
In words: Agonist activity at human PPARalpha in 8 day differentiated human SGBS cells assessed as increase in PLIN1 gene expression at 25 uM incubated for 24 hrs by SYBR-green based qPCR analysis. The class given is cell-based. Summed up: (§2)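 SGBS preadipocytes were seeded at passage P6-P8 and grown to confluence. They were differentiated for 4 days in Quickdiff (3FC plus dexamethasone, IBMX and rosiglitazone), then kept in 3FC with medium renewed every fourth day. On day 8, cells were stimulated for 24 h in 3FC with compound:BSA or rosiglitazone. SYBR-green qPCR used gene-specific primers. Data are mean ± SEM of three biological replicates in duplicate.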

The subject of experiment [7] is SGBS. Nature of the experiment: Induction of adipogenesis in 8 day differentiated human SGBS cells assessed as increase in CEBPA mRNA expression at 25 uM measured upto 12 days by qRT-PCR analysis. In kind it is functional, cell-based. The note with it: time day <=12. The method in brief:
as §1

Experiment [8] has as its target T1, Peroxisome proliferator-activated receptor gamma (Homo sapiens). Nature of the experiment: Agonist activity at human PPARgamma in 8 day differentiated human SGBS cells assessed as increase in ADIPOQ gene expression at 25 uM incubated for 24 hrs by SYBR-green based qPCR analysis. In kind it is cell-based. Particulars: filed as agonist. Summed up:
as §2

Experiment [9] deals with SGBS. Nature of the experiment: Induction of adipogenesis in 8 day differentiated human SGBS cells assessed as upregulation of PPAR signalling genes at 25 uM incubated for 8 days by Illumina sequencing method. The class given is functional, cell-based. Summed up: (§3)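 SGBS cells were differentiated for 8 days: Quickdiff for days 0-4 with 2 µM rosiglitazone or 25 µM oxo-fatty acid:BSA, then 3FC. Total RNA was extracted (RIN 9.80-10.00) and strand-specific TruSeq libraries were sequenced on NextSeq 500 (2×75 bp paired-end). Reads were aligned to hg19 and quantified as RPKM. Data were expressed as log2 fold over day-0 cells (n = 2-4) and grouped into KEGG gene sets.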

For experiment [10], the target named is T1, Peroxisome proliferator-activated receptor gamma (Homo sapiens). In words: Agonist activity at human PPARgamma in 8 day differentiated human SGBS cells assessed as increase in IRS1 gene expression at 25 uM incubated for 24 hrs by SYBR-green based qPCR analysis. In kind it is cell-based. Particulars: filed as agonist.
Experiment [11] relates to SGBS. In words: Induction of adipogenesis in 8 day differentiated human SGBS cells assessed as increase in UCP1 mRNA expression at 25 uM measured over 12 days by qRT-PCR analysis. In kind it is functional, cell-based. The note with it: time 12.0 day. The method in brief: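 SGBS preadipocytes (passage P6-P8) were grown to confluence (day 0), then differentiated 4 days in Quickdiff (3FC with 25 nM dexamethasone, 0.5 mM IBMX) supplemented with 25 µM oxo-fatty acid (as BSA complex), then in 3FC medium with medium renewed every fourth day. Cells were harvested on days 0, 4, 8 and 12. mRNA was measured by SYBR green qPCR. Data are mean ± SEM from at least 3 biological replicates run in duplicate.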

Experiment [12] relates to SGBS. Nature of the experiment: Induction of adipogenesis in 8 day differentiated human SGBS cells assessed as upregulation of fatty acid biosynthesis genes at 25 uM incubated for 8 days by Illumina sequencing method. The class given is functional, cell-based. Summed up: as §3

As for `CCCCCCCC(=O)/C=C/CCCCCC(=O)O`, the result in experiment [1], in experiment [2], in experiment [4], in [5], in experiment [7] and in experiment [8] was Active. The result in experiment [9], in experiment [10], in experiment [11] and in [12] was Active. Besides, in experiment [3], the negative logarithm of the EC50 (pEC50) (as a rule, the negative decadic logarithm of the EC50, by convention in mol/L) is 4.70. Moreover, the outcome in [6] was inactive.
For the molecule `CCCCC/C=C/C(=O)CCCCCCCC(=O)O`, the result in [1], in experiment [2], in [4], in [5], in experiment [7] and in experiment [8] was Active. The outcome in [9], in [10], in experiment [11] and in [12] was Active. The pEC50 in [3] is 4.59. For the same molecule, the outcome in [6] was inactive.
